Laboratory results published in ChEMBL document CHEMBL4513216, “Probing the Open Global Health Chemical Diversity Library for Multistage-Active Starting Points for Next-Generation Antimalarials” (ACS Infect Dis, 2020).

Test: Toxicity liver stage against HepG2, at 10uM
Assay type: cell-based
Design: test concentration 10 uM, cell line HepG2-A16-CD81EGFP
Details: human, HepG2-A16-CD81EGFP cells; read-out: INHIBITION
Procedure, shortened: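 Uninfected HepG2-A16-CD81EGFP cells, 3 × 10^3 per well, 1536-well, plated on prespotted compound at 10 μM final, parasite-free screening media added to match infected plates; puromycin 10 μM positive, DMSO 0.5% negative; run in parallel with 48 h PbLuc assay at 37 °C, 5% CO2; viability by CellTiter-Glo luminescence, normalized to controls.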

| Compound | cytotoxicity at 10 µM [%] |
| --- | --- |
| CC1(C)Oc2ccc(S(=O)(=O)NCCCn3ccnc3)cc2NC1=O | 14.5 |
| CN1CCC(N[C@@H]2CO[C@H](CNC(=O)c3cccs3)[C@H]2O)CC1 | -0.376 |
| CCN(CC)CC[C@H]1CN(C(=O)C2CCC2)CC[C@H]1CC(=O)O | 1.35 |
| COc1ccc(CN2Cc3[nH]nc(C(=O)N(C)C)c3C2)cc1 | -2.48 |
| c1cnc(NC[C@H]2OC[C@@H]3CCN(Cc4ccncc4)C[C@@H]32)nc1 | -4.61 |
| O=C(C1CCOC1)N1CCN(Cc2ccncc2)c2ncccc2C1 (stereo not given) | 0.617 |
| CC(C)CNC(=O)c1cc2c(s1)CCN2S(C)(=O)=O | -0.522 |
| O=C(COc1coc(CN2CCCC2)cc1=O)NCc1ccccc1Cl | -0.317 |
| O=S(=O)(Nc1cnn(C2CCOCC2)c1)c1c(F)cccc1F | 13.9 |
| CC(C)CN1C[C@@H]2CN(C(=O)[C@H]3CCCO3)C[C@@H]2C1=O | 6.03 |
| CC[C@H]1NCCC[C@]12CCC(=O)N2Cc1ccncc1 | 6.29 |
| CCn1nc(C)c2nc(C(C)C)nc(NCCOC)c21 | 6.3 |
| COCCC(=O)N1CCOCC(Cc2ccc3c(ccn3C)c2)C1 (stereo not given) | 6.66 |
| CC(C(N)=O)n1nc(-c2cccs2)cc(N)c1=O (stereo not given) | 6.44 |
| O=C(NCC1CCOCC1)c1cc(-c2ccncc2)c2cnccc2n1 | -0.762 |
| Cn1ccc(NC(=O)CN2CCC(Oc3cnccn3)CC2)n1 | 4.3 |
| CN1CCC(c2[nH]ncc2S(C)(=O)=O)CC1 | -7.06 |
| CCCC(=O)N1CCC(c2cc[nH]n2)C1 (stereo not given) | 1.2 |
| CC(=O)N1CCCC1c1cccc(Oc2ccccc2F)n1 (stereo not given) | -2.53 |
| COc1ccc(CNC(=O)N2CCOCC2C2CC2)c(C)c1 (stereo not given) | 4.54 |
| CC(=O)NCCc1ccc(S(=O)(=O)N(C)C(C)C(C)(C)C)s1 (stereo not given) | -3.58 |
| O=S(=O)(NCCCN1CC=CC1)c1cncc(Cl)c1 | -6.38 |
| O=C(C1CCCc2[nH]ncc21)N1CCCC1 (stereo not given) | 8.53 |

| Compound | cytotoxicity at 10 µM [%] |
| --- | --- |
| CCc1nc(CN(C)CC2CCN(CCO)CC2)no1 | -9.68 |
| Cc1noc(C(C)N2CCN(CCC(=O)N3CCCCC3)CC2)n1 (stereo not given) | -9.24 |
| COc1cccc(Cn2c(C)c(C)oc2=O)c1OC | -2.34 |
| CN(C)CCCn1ccnc1C1CCCN(c2ncc(Cl)cc2F)C1 (stereo not given) | -7.43 |
| COc1cccc2c(=O)n(Cc3ccnc(C)c3)cnc12 | -0.0198 |
| CCNC(=O)[C@@H]1C[C@H](N)CN1C(=O)c1cccc(CCC(C)(C)O)c1 | 4.61 |
| CCC[C@@H]1CN(Cc2ccccc2C#N)C[C@H]1NC(C)=O | -3.92 |
| CC(C(=O)O)N1CC2(CCC1=O)CCN(CCc1ccccc1)CC2 (stereo not given) | -0.503 |
| Cc1[nH]c2c(F)cccc2c1CC(=O)NC1CCCCNC1=O (stereo not given) | 19.1 |
| COCCN(C)C[C@@H]1CN(Cc2ccnc3ccccc23)C[C@@H]1CO | -6.33 |
| CC(C)(C)c1nc(CN2CCCN(Cc3cccs3)CC2)no1 | 6 |
| O=C(c1cc(Cl)ccc1F)N1CCCC1Cn1cccn1 (stereo not given) | 8.36 |
| COc1cccc(OCC(=O)NS(=O)(=O)c2ccc(Br)s2)c1 | -16.1 |
| Cc1cnn(CCNCC(=O)NCC2(c3ccccc3)CC2)c1 | 5.58 |
| CN(C)c1cc(C(=O)N2CCCCC2Cn2cccn2)ccn1 (stereo not given) | -23 |
| Cc1nc2ccccc2nc1CN1CCCC1Cn1cccn1 (stereo not given) | -31.4 |
| CS(=O)(=O)c1ccc(CNC(=O)NCC2CCOC2)cc1 (stereo not given) | -9.22 |
| CC(C)N(C)Cc1cnc2n1CCN(Cc1ccc(F)cc1)C2 | 1.44 |
| CCN1CC[C@@]2(C(=O)N3CCOCC3)CCN(S(=O)(=O)CC)CC[C@@H]12 | 8.92 |
| Cc1nn(C)c(C)c1S(=O)(=O)N1CC[C@H]2O[C@@H](C)C[C@H]2C1 | 2.79 |
| CN(C)C(=O)CN1CCC2(CC1)COc1ccccc1S(=O)(=O)N(C)C2 | -0.259 |
| CN(C)C(=O)CN1C(=O)CCC12CCN(Cc1ccc(F)cc1)CC2 | 7.8 |
